Measured values as given in paper PMC6713505 (Science Advances, 2019).

Assays:
[1] = tested on: FL transporter-2 (Blon_2202–2204); type: cell-based, B. infantis JCM 1222^T; details: for change in concentration of each HMO in culture supernatant (consumption): MS554 expressing FL transporter-2, growth on 0.5% (w/v) purified HMO mixture
Outline: (§1)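 The host was B. longum 105-A ΔlnbX ΔgltA carrying pMSK65, which encodes intracellular HMO-degrading exo-glycosidases. It was transformed with the transporter gene cluster or an empty vector. Cultures grew anaerobically at 37°C in MRS-CS with 0.5% (w/v) purified HMO mixture, Lac, 2′-FL, 3-FL, LDFT or LNFP I. OD600 was followed in technical duplicates. Supernatant HMOs were fluorescence-labelled and measured by HPLC against a maltoheptaose internal standard, in technical triplicates; means ± SD.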

[2] = tested on: FL transporter-1 (Blon_0341–0343); type: cell-based, B. infantis JCM 1222^T; details: for change in concentration of each HMO in culture supernatant (consumption): MS554 expressing FL transporter-1, growth on 0.5% (w/v) purified HMO mixture
Outline: as §1

B. infantis JCM 1222^T = type: cell-based; details: 0.5% (w/v) sugar
Outline: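 B. infantis JCM 1222T wild type and FL transporter mutants were grown anaerobically at 37°C in MRS-CS broth (0.34% w/v sodium ascorbate, 0.02% w/v cysteine-HCl). Each broth carried 0.5% (w/v) of Gal, 2′-FL, 3-FL, LDFT, LNFP I or purified HMO mixture. The HMO mixture was purified from pooled breast milk and contained 2% (w/w) Lac impurity. Growth was followed over time in biological duplicates, reported as means ± SD.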

Molecule: CC(=O)N[C@H]1[C@H](O[C@H]2[C@@H](O)[C@@H](CO)O[C@@H](O[C@H]3[C@H](O)[C@@H](O)C(O)O[C@@H]3CO)[C@@H]2O)O[C@H](CO)[C@@H](O[C@@H]2O[C@H](CO)[C@H](O)[C@H](O)[C@H]2O)[C@@H]1O (mixture of isomers) [LNnT, lacto-N-neotetraose]
- change in concentration of each HMO in culture supernatant (consumption) [1]: invariant
- change in concentration of each HMO in culture supernatant (consumption) [2]: invariant

Molecule: OC[C@H]1O[C@@H](O[C@H]2[C@H](O)[C@@H](O)C(O)O[C@@H]2CO)[C@H](O)[C@@H](O)[C@H]1O (mixture of isomers) [Lac, lactose]
- growth on sugar as carbon source ([1]; MS554 expressing FL transporter-2, 0.5% (w/v) sugar, OD600): indistinguishable from the control strain
- growth on sugar as carbon source ([2]; MS554 expressing FL transporter-1, 0.5% (w/v) sugar, OD600): indistinguishable from the control strain

Molecule: O=C[C@H](O)[C@@H](O)[C@@H](O)[C@H](O)CO [Gal, galactose]
- growth of WT and the four mutants of B. infantis (B. infantis JCM 1222^T): grew at similar rates

Molecule: CC(=O)N[C@H]1[C@H](O[C@H]2[C@@H](O)[C@@H](CO)O[C@@H](O[C@@H]([C@H](O[C@@H]3O[C@@H](C)[C@@H](O)[C@@H](O)[C@@H]3O)[C@@H](O)C=O)[C@H](O)CO)[C@@H]2O)O[C@H](CO)[C@@H](O[C@@H]2O[C@@H](C)[C@@H](O)[C@@H](O)[C@@H]2O)[C@@H]1O[C@@H]1O[C@H](CO)[C@H](O)[C@H](O)[C@H]1O [LNDFH II]
- change in concentration of each HMO in culture supernatant (consumption) [1]: invariant
- change in concentration of each HMO in culture supernatant (consumption) [2]: invariant

Molecule: CC(=O)N[C@H]1[C@H](O[C@H]2[C@@H](O)[C@@H](CO)O[C@@H](O[C@H]3[C@H](O)[C@@H](O)C(O)O[C@@H]3CO)[C@@H]2O)O[C@H](CO)[C@@H](O)[C@@H]1O[C@@H]1O[C@H](CO)[C@H](O)[C@H](O)[C@H]1O (some centres unmarked) [LNT, lacto-N-tetraose]
- change in concentration of each HMO in culture supernatant (consumption) [1]: invariant
- change in concentration of each HMO in culture supernatant (consumption) [2]: invariant

Molecule: lacto-N-difucohexaose (LNDFH) I [LNDFH I]
- change in concentration of each HMO in culture supernatant (consumption) [1]: invariant
- change in concentration of each HMO in culture supernatant (consumption) [2]: invariant
